# Data taken from ChEMBL document CHEMBL1131058, “Studies on quinazolines and 1,2,4-benzothiadiazine 1,1-dioxides. 8.1, 2 synthesis and pharmacological evaluation of tricyclic fused quinazolines and 1,2,4-benzothiadiazine 1,1-dioxides as potential alpha1-adrenoceptor antagonists” (J Med Chem, 1998).
# How the values were obtained:
# Sigma 2 receptor [1] = assay: Binding affinity towards Sigma 2 receptor using [3H]ifenprodil in rat brain; type: tissue-based
# Outline: (§1)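 Contract radioligand competition binding. Sources: 5-HT1 and 5-HT1A in rat brain cortex; 5-HT2 and σ2 in rat brain; σ in guinea pig brain; D2, rhD2 and rhD3 in CHO cells with [³H]spiperone; H1 in guinea pig lung with [³H]pyrilamine. Inhibition constants reported; no constant given where inhibition at 10 µM was below 50%.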
# [2] = molecular target: T1, Adrenergic receptor alpha-1 (Rattus norvegicus, UniProt P15823+P23944+P43140); assay: Compound is evaluated for binding affinity towards Alpha-1 adrenergic receptor in rat brain cortex membrane; type: cell membranes
# T1 sequence (P15823 whole entry): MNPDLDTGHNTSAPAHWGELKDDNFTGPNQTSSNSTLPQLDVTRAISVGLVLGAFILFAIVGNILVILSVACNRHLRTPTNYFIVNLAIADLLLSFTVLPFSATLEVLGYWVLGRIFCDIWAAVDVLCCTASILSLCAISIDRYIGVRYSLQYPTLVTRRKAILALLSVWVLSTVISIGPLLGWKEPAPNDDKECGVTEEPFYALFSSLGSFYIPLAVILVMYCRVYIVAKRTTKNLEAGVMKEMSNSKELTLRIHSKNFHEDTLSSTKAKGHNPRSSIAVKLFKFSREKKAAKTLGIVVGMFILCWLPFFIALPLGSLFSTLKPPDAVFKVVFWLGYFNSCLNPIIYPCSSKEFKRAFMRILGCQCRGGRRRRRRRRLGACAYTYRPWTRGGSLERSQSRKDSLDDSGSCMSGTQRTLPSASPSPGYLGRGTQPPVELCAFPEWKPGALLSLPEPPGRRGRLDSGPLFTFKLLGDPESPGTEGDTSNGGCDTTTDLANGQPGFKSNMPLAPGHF
# T1 sequence (P23944 whole entry): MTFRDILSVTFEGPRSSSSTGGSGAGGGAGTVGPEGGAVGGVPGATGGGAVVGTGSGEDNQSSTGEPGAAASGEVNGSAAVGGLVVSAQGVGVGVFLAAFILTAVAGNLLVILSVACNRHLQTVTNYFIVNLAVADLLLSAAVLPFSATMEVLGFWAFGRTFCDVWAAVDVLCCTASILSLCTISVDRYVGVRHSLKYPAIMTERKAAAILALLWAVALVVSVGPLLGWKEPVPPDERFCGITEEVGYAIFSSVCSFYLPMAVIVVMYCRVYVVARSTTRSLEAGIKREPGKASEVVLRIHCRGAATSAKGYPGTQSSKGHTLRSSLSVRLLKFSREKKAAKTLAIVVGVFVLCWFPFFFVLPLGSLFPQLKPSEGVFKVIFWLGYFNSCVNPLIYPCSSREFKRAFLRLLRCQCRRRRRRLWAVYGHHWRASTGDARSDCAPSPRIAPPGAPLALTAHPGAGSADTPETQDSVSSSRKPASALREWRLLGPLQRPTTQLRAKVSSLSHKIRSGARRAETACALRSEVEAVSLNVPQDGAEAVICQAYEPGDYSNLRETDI
# T1 sequence (P43140 whole entry): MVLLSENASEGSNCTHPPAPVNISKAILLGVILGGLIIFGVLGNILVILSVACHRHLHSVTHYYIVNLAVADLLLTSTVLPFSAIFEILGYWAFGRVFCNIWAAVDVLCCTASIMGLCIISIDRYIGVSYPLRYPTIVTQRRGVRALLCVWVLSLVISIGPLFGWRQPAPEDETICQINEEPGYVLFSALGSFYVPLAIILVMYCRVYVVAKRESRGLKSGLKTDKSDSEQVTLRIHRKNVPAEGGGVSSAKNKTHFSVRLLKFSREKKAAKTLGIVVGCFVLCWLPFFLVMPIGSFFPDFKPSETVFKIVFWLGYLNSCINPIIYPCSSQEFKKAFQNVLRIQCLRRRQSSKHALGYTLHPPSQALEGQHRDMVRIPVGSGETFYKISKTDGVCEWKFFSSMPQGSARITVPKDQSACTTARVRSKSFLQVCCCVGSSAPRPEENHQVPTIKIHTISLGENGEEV
# Outline: (§2)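 Triplicate competition binding against 0.2-0.25 nM [³H]prazosin in Tris buffer pH 7.4, 30 min at room temperature. Competitor range 0.1-200 nM. Nonspecific binding defined with 10 µM phentolamine. Reaction stopped by GF/B filtration with two cold Tris washes. Membrane protein 300-400 µg per assay. Ki calculated from the data; mean ± SEM of 3-6 experiments.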
# [3] = molecular target: 5-hydroxytryptamine receptor 1A (Rattus norvegicus) (UniProt P19327); assay: Compound is evaluated for binding affinity towards 5-hydroxytryptamine 1A receptor using [3H]-8-OH- -DPAT in rat brain cortex at 10 uM; type: tissue-based
# Outline: (§3)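 Single-concentration screen at 10 µM in contract radioligand binding assays. Records whether inhibition of specific radioligand binding stayed below 50%.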
# D(2) dopamine receptor [4] = molecular target: T2, D(2) dopamine receptor (Homo sapiens, UniProt P14416); assay: Compound is evaluated for binding affinity towards Dopamine receptor D2 using [3H]-spiperone in CHO cells at 10 uM; type: cell-based
# [5] = molecular target: Alpha-2A adrenergic receptor (Homo sapiens) (UniProt P08913); assay: Compound is evaluated for binding affinity towards Alpha-2A adrenergic receptor using [3H]MK912 at 10 uM
# [6] = molecular target: Sodium channel alpha subunits; brain (Types I, II, III) (Rattus norvegicus) (UniProt P04775+P04774+P08104); assay: Displacement of [3H]batrachotoxin from rat brain sodium channel at 10 uM; type: tissue-based
# Outline: (§4)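 Radioligand competition binding was done by an outside contract lab (Pan Lab). Inhibition constants (Ki) were derived from displacement of the stated tritiated ligand. Each compound was tested at 10 µM. Where inhibition at that concentration stayed below 50%, no Ki was reported.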
# Histamine H1 receptor = Histamine H1 receptor (Cavia porcellus, UniProt P31389); assay: Compound is evaluated for binding affinity towards Histamine H1 receptor using [3H]pyrilamine in guinea pig lung; type: tissue-based; outline: as §1
# Sigma 2 receptor [7] = assay: (§5) Binding affinity towards Sigma 2 receptor using [3H]ifenprodil in rat brain at 10 uM; type: tissue-based; outline: as §4
# [8] = molecular target: T3, Serotonin 1 (5-HT1) receptor (Rattus norvegicus, UniProt P28564+P30940+P19327+P28565); assay: Compound is evaluated for binding affinity towards 5-hydroxytryptamine 1 receptor using [3H]5-HT in rat brain cortex; type: tissue-based; outline: as §1
# D(3) dopamine receptor = D(3) dopamine receptor (Homo sapiens, UniProt P35462); assay: Compound is evaluated for binding affinity towards recombinant human Dopamine receptor D3 using [3H]spiperone in CHO cells; type: cell-based; outline: as §1
# [9] = molecular target: T1, Adrenergic receptor alpha-1; assay: Binding affinity towards Alpha-1 adrenergic receptor measured by displacement of [3H]prazosin from rat brain cortex membranes; type: cell membranes, Membrane; outline: as §2
# Sigma 2 receptor [10] = assay: as §5; type: tissue-based; outline: as §3; remark: listed apart in the source
# [11] = molecular target: T3, Serotonin 1 (5-HT1) receptor; assay: Compound is evaluated for binding affinity towards 5-hydroxytryptamine 1 receptor using [3H]5-HT in rat brain cortex at 10 uM; type: tissue-based; outline: as §3
# D(2) dopamine receptor [12] = molecular target: T2, D(2) dopamine receptor; assay: Compound is evaluated for binding affinity towards Dopamine receptor D2 using [3H]spiperone in CHO cells; type: cell-based; outline: as §1
# T2 sequence (P14416 whole entry): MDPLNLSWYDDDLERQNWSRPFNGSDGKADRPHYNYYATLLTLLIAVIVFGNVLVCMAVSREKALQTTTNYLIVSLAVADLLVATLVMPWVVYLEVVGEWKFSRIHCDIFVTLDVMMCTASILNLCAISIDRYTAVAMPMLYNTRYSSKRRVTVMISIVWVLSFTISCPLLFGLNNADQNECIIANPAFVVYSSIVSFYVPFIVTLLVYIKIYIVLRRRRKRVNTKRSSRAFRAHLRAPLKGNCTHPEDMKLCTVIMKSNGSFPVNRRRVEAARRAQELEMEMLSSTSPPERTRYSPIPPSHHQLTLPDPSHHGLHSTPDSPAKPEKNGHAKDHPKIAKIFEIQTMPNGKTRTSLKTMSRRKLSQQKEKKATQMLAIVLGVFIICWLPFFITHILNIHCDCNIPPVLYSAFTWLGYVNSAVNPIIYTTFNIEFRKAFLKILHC
# Sequence of 5-hydroxytryptamine receptor 1A (Rattus norvegicus) (P19327 whole entry): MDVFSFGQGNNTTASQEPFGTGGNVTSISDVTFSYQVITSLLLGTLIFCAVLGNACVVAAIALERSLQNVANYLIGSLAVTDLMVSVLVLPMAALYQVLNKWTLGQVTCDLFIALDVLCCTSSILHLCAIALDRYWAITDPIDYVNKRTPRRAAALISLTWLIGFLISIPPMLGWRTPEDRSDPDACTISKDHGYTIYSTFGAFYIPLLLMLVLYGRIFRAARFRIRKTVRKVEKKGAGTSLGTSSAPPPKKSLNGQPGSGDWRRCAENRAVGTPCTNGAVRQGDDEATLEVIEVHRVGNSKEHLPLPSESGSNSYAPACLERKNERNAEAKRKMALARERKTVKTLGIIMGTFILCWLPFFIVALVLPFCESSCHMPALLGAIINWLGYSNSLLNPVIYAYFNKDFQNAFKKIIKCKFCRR
# Sequence of Sodium channel alpha subunits; brain (Types I, II, III) (Rattus norvegicus) (P04775 whole entry, looked up, other chains not shown): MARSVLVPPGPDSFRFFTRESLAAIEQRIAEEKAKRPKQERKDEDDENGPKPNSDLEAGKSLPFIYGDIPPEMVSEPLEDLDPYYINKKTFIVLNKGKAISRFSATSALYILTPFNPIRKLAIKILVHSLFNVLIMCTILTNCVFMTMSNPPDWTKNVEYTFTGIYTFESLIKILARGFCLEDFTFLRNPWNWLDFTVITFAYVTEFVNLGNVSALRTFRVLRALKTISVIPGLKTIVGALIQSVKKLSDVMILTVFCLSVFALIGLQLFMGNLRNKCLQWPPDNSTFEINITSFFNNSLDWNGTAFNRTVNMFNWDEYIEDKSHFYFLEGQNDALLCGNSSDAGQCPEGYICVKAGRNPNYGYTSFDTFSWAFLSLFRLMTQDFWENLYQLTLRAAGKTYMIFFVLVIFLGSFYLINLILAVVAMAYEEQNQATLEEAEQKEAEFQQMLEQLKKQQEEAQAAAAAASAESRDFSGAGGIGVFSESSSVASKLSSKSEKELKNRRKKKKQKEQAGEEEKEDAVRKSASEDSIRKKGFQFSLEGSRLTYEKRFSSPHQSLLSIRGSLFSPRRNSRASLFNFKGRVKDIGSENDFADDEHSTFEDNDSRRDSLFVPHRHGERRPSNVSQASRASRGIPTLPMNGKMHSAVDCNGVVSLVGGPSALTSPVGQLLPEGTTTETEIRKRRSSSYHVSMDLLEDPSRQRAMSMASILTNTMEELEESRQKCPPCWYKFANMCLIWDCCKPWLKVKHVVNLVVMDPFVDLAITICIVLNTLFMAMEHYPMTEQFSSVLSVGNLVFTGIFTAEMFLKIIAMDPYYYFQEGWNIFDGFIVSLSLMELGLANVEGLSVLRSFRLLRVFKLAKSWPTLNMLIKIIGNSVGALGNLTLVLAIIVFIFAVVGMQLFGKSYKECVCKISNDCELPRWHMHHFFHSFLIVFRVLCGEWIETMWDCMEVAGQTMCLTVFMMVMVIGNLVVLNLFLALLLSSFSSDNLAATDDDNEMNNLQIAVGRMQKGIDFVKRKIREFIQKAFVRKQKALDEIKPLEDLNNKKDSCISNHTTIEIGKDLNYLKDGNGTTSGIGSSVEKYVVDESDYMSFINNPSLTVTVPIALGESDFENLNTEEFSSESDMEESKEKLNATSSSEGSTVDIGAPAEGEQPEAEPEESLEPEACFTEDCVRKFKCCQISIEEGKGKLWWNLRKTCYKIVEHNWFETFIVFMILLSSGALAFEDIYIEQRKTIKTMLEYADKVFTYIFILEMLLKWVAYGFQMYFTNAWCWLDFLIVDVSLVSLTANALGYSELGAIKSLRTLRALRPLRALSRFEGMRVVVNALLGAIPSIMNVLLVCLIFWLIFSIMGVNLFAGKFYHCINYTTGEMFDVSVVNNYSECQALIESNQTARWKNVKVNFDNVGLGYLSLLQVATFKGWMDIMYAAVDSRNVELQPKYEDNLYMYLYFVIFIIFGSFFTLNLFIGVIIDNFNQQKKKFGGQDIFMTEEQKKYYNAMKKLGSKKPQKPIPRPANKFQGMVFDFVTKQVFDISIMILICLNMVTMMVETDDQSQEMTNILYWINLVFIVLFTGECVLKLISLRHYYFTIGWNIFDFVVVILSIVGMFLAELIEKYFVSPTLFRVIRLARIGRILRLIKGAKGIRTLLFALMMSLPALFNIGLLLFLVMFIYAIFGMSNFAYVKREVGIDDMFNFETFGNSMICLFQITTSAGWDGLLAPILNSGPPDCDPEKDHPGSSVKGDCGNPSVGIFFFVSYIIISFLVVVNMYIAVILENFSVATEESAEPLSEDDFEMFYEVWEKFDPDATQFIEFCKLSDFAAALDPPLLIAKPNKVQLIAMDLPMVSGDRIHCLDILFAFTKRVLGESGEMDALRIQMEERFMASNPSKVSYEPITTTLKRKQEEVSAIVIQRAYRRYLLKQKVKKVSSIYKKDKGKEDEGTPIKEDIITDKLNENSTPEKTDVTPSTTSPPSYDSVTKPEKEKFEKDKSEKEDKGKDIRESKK
# Sequence of Sodium channel alpha subunits; brain (Types I, II, III) (Rattus norvegicus) (P08104 whole entry, looked up, other chains not shown): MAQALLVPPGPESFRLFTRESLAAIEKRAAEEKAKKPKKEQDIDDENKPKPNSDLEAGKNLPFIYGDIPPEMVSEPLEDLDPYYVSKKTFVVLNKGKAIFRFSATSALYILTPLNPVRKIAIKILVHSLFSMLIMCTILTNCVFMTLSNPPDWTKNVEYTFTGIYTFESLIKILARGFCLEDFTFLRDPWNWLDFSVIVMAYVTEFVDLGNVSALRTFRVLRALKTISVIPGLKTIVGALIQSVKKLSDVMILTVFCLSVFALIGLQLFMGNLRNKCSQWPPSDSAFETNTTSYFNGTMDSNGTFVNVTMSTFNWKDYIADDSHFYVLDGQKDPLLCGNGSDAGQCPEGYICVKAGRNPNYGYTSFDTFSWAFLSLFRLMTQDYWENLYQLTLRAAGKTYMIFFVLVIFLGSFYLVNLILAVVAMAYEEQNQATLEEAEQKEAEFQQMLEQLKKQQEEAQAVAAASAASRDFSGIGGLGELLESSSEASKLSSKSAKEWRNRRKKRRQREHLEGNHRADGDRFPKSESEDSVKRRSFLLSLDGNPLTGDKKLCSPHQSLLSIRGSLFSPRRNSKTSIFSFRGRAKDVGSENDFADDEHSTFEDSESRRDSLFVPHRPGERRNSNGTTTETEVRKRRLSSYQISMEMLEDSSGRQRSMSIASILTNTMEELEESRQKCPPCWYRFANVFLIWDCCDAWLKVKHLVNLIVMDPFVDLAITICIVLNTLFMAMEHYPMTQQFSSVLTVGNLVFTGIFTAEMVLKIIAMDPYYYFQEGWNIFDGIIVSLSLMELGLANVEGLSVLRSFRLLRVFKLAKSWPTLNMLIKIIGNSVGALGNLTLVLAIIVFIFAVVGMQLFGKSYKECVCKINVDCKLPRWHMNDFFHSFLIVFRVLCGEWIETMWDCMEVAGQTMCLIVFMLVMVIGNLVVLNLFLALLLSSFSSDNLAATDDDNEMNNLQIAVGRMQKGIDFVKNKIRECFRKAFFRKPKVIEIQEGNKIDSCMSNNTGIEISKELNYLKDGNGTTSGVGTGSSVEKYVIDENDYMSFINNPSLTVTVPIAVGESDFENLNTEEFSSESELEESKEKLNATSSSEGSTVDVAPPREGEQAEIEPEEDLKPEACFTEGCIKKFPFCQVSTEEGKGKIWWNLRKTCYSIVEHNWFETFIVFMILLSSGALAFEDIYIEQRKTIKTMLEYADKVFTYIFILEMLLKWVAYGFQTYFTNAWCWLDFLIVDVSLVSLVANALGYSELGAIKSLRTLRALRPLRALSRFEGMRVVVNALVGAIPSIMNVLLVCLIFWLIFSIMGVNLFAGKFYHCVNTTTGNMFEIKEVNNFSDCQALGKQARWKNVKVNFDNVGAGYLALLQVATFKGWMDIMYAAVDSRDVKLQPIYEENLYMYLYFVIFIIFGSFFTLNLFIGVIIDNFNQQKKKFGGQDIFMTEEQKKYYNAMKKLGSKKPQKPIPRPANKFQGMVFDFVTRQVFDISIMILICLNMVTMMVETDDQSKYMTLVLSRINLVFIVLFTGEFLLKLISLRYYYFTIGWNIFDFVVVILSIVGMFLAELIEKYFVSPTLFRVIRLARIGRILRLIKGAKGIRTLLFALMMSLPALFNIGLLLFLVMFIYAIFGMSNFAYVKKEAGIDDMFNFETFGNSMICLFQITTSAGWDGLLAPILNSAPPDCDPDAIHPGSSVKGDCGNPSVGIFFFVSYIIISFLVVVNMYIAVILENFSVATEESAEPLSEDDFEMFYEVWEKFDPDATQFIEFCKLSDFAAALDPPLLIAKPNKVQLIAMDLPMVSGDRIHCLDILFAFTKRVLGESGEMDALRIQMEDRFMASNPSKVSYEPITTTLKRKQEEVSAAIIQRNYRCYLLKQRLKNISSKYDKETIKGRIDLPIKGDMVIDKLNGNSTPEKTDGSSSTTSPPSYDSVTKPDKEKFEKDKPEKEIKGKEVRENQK
smiles,measurement,setting,value
Oc1nc2ccccc2c2ncc(CN3CCN(c4ccccc4Cl)CC3)n12,Ki,Sigma 2 receptor [1],3050 nM
same,Ki,[2],7.12 nM
same,inhibition,[3],< 50%
same,inhibition,D(2) dopamine receptor [4],< 50%
COc1ccccc1N1CCN(C[C@@H]2CN=C3c4ccccc4NC(=O)N32)CC1,inhibition,[5],< 50%
COc1ccccc1N1CCN(CC2CN3C(=O)Nc4ccccc4C3=N2)CC1 (stereo not drawn),inhibition,[6],< 50%
same,Ki,Histamine H1 receptor,961 nM
same,inhibition,Sigma 2 receptor [7],< 50%
same,Ki,[8],2500 nM
same,Ki,D(3) dopamine receptor,2200 nM
COc1ccccc1N1CCN(Cc2cn3c(O)nc4ccccc4c3n2)CC1,Ki,Sigma 2 receptor [1],4880 nM
same,inhibition,[3],< 50%
same,Ki,[9],6.53 nM
COc1ccccc1N1CCN(Cc2cnc3c4ccccc4nc(O)n23)CC1,inhibition,Sigma 2 receptor [7],< 50%
same,Ki,[9],5.06 nM
COc1ccccc1N1CCN(CC2CN=C3c4ccccc4N=C(SC)N32)CC1 (stereo not drawn),Inhibition,Sigma 2 receptor [10],< 50%
same,Ki,[11],1839 nM
same,Ki,D(2) dopamine receptor [12],449 nM
